Assay results published in ChEMBL document CHEMBL4765447, “Design, synthesis and biological evaluation of diamino substituted cyclobut-3-ene-1,2-dione derivatives for the treatment of drug-resistant tuberculosis” (Eur J Med Chem, 2020).
≈ marks a conversion by molar mass, not a printed value.

Experiments:
[1] = tested on: Mycobacterium tuberculosis H37Rv; test: Inhibition of ATP synthase in Mycobacterium tuberculosis H37Rv assessed as reduction in bacterial growth incubated for 7 days by microplate alamar blue assay; conditions: time 7.0 day
Outline: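 Microplate alamar blue assay. Strains grown to late log phase in 7H9 broth with 0.2% glycerol, 0.05% Tween 80 and 10% ADC, then washed, filtered (8 µm) and frozen. Twofold compound dilutions with 2×10^5 CFU per well at 37 °C. On day 7, Tween 80 and alamar blue added; after 16–24 h, fluorescence read at 530/590 nm. MIC is the lowest concentration giving ≥90% fluorescence reduction versus bacterium-only controls.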

Vero = test: Cytotoxicity against African green monkey Vero cells assessed as reduction in cell viability measured after 48 hrs by MTT assay; type: cell-based; conditions: Chlorocebus sabaeus
Outline: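 Vero cells grown in RPMI1640 with 10% FBS at 37 °C, 5% CO2, seeded at 4×10^5 cells/mL. Threefold dilutions from 64 to 0.26 µg/mL final, incubated 48 h at 37 °C. Monolayers washed with HBSS, then MTT added for 4 h. Absorbance read at 492 nm.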

[2] = Intrinsic clearance in human hepatocytes at 1 uM measured after 30 mins by LC-MS/MS analysis; type: ADME, cell-based, Hepatocyte; conditions: 0.5 h
Outline: (§1)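 Pooled male CD-1 mouse or pooled human hepatocytes, pre-incubated 20 min at 37 °C in CO2. Compound at 1 µM final with 1 million cells/mL. Samples taken at 0 and 30 min, quenched and centrifuged 15 min at 4 °C. Parent compound remaining measured by LC-MS/MS.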

[3] = molecular target: Voltage-gated inwardly rectifying potassium channel KCNH2 (Homo sapiens, UniProt Q12809); test: Inhibition of human ERG stably expressed in HEK293 cells by whole-cell manual patch clamp method; type: cell-based
Sequence of Voltage-gated inwardly rectifying potassium channel KCNH2 (Q12809 whole entry): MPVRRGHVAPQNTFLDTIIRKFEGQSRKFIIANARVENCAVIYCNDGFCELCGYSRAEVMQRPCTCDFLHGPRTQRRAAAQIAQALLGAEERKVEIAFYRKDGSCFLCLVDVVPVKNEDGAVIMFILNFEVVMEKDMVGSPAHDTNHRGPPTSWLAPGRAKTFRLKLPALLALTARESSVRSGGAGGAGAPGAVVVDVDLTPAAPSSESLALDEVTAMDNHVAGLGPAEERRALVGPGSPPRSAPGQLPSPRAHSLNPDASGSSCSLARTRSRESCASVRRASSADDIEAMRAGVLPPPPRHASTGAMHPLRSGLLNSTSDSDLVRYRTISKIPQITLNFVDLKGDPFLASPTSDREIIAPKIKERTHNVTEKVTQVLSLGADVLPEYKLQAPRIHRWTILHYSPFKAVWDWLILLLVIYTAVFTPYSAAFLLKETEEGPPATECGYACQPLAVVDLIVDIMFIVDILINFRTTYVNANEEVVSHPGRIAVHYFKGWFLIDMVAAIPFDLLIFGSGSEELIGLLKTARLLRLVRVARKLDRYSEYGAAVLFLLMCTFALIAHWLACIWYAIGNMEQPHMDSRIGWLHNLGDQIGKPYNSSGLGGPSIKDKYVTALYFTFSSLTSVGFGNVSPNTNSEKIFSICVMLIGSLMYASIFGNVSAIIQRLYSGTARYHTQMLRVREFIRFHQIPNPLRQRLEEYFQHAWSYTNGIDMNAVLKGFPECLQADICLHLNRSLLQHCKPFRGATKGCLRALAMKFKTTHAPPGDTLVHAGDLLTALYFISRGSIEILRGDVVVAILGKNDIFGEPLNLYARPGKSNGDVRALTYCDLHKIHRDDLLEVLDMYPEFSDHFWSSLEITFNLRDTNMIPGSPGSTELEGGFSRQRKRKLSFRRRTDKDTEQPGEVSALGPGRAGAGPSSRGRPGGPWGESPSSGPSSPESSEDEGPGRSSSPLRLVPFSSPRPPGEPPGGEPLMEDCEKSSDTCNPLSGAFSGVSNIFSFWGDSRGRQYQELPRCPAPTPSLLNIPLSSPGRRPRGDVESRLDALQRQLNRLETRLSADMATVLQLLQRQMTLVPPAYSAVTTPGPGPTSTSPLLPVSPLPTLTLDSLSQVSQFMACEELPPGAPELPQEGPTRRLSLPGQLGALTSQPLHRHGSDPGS

[4] = Half life in human hepatocytes at 1 uM measured after 30 mins by LC-MS/MS analysis; type: ADME, cell-based, Hepatocyte; outline: as §1
[5] = Half life in CD-1 mouse hepatocytes at 1 uM measured after 30 mins by LC-MS/MS analysis; type: ADME, cell-based, Hepatocyte; outline: as §1
[6] = Intrinsic clearance in CD-1 mouse hepatocytes at 1 uM measured after 30 mins by LC-MS/MS analysis; type: ADME, cell-based, Hepatocyte; conditions: 0.5 h; outline: as §1
[7] = Oral bioavailability in Balb/c mouse at 50 mg/kg by LC-MS analysis; type: ADME, organism-based; conditions: in vivo
Outline: (§2)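 Male Balb/c mice (26–27 g), three per route. Single dose of 50 mg/kg p.o. in 0.5% carboxymethyl cellulose (5 mg/mL), or 5 mg/kg i.v. in 10% DMSO/50% PEG400/40% water (1 mg/mL). Blood taken at 5, 15, 30 min, 1, 2, 4, 7 and 24 h. Plasma extracted with acetonitrile (terfenadine internal standard) and quantified by LC-MS/MS in positive ESI. Non-compartmental analysis. F = dose-corrected AUC p.o./i.v.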

[8] = AUC (0 to infinity) in Balb/c mouse at 5 mg/kg, iv by LC-MS analysis; type: ADME, organism-based; set-up: time infinity, route intravenous, dose 5 mg/kg; conditions: in vivo; outline: as §2
[9] = AUC (0 to infinity) in Balb/c mouse at 50 mg/kg, po by LC-MS analysis; type: ADME, organism-based; set-up: route oral, time infinity, dose 50 mg/kg; conditions: in vivo; outline: as §2
[10] = Tmax in Balb/c mouse at 50 mg/kg, po by LC-MS analysis; type: ADME, organism-based; conditions: in vivo; outline: as §2
[11] = AUC (0 to t) in Balb/c mouse at 5 mg/kg, iv by LC-MS analysis; type: ADME, organism-based; set-up: dose 5 mg/kg; conditions: in vivo; outline: as §2
[12] = AUC (0 to t) in Balb/c mouse at 50 mg/kg, po by LC-MS analysis; type: ADME, organism-based; set-up: dose 50 mg/kg; conditions: in vivo; outline: as §2
[13] = Clearance in Balb/c mouse at 5 mg/kg, iv by LC-MS analysis; type: ADME, organism-based; conditions: in vivo; outline: as §2
[14] = Elimination half life in Balb/c mouse at 5 mg/kg, iv by LC-MS analysis; type: ADME, organism-based; conditions: in vivo, read-out: beta t1/2 (converted); outline: as §2
[15] = MRT (0 to infinity) in Balb/c mouse at 5 mg/kg, iv by LC-MS analysis; type: ADME, organism-based; conditions: in vivo; outline: as §2
[16] = Elimination half life in Balb/c mouse at 50 mg/kg, po by LC-MS analysis; type: ADME, organism-based; conditions: in vivo, read-out: beta t1/2 (converted); outline: as §2
[17] = Cmax in Balb/c mouse at 50 mg/kg, po by LC-MS analysis; type: ADME, organism-based; set-up: route oral, dose 50 mg/kg; conditions: in vivo; outline: as §2
[18] = MRT (0 to infinity) in Balb/c mouse at 50 mg/kg, po by LC-MS analysis; type: ADME, organism-based; conditions: in vivo; outline: as §2

Compound	MIC=>90 [1]	IC50 (Vero)	also measured
O=c1c(NCc2ccccn2)c(Nc2cccc(N3CCSCC3)c2)c1=O	> 32 µg/mL	–	–
O=C1OCC(NCc2cccnc2)=C1c1ccc(N2CCOCC2)cc1	> 32 µg/mL	–	–
COc1ccccc1Nc1c(NCc2ccccn2)c(=O)c1=O	> 32 µg/mL	–	–
O=c1c(NCc2ccccn2)c(Nc2ccc(C(F)(F)F)cc2)c1=O	14.9 µg/mL (≈ 42.9 µM)	–	–
O=C1CCc2ccc(Nc3c(NCc4ccccn4)c(=O)c3=O)cc21	1.83 µg/mL (≈ 5.5 µM)	> 64 µg/mL	–
O=c1c(NCc2ccccn2)c(Nc2ccc3sccc3c2)c1=O	> 32 µg/mL	–	–
Cc1cc(Nc2c(NCc3ccccn3)c(=O)c2=O)ccc1N1CCSCC1	0.496 µg/mL (≈ 1.26 µM)	> 64 µg/mL	intrinsic clearance [2]: 77 µL/min; IC50 [3]: > 10 µM; half-life at 1 µM [4]: 9 min; half-life at 1 µM [5]: 5.4 min; intrinsic clearance [6]: 127.8 µL/min
O=C1NC(=O)C(c2ccc(N3CCOCC3)cc2)=C1NCc1ccncc1	> 32 µg/mL	–	–
O=c1c(NCc2ccccn2)c(Nc2ccc(N3CC[S+]([O-])CC3)cc2)c1=O	15.8 µg/mL (≈ 39.9 µM)	–	–
O=c1c(NCc2ccccn2)c(Nc2ccc(N3CCSCC3)cc2)c1=O	1.54 µg/mL (≈ 4.06 µM)	> 64 µg/mL	intrinsic clearance [2]: 57.2 µL/min; IC50 [3]: > 30 µM; half-life at 1 µM [4]: 12.1 min; half-life at 1 µM [5]: 12.6 min; intrinsic clearance [6]: 55.1 µL/min
O=c1c(NCc2ccccn2)c(Nc2ccc(N3CCOCC3)cn2)c1=O	> 32 µg/mL	–	–
CN(C)c1ccc(Nc2c(NCc3ccccn3)c(=O)c2=O)cc1	2 µg/mL (≈ 6.19 µM)	–	–
O=c1c(NCc2ccccn2)c(-c2ccc(N3CCOCC3)cc2)c1=O	0.12 µg/mL (≈ 0.343 µM)	> 64 µg/mL	intrinsic clearance [2]: 21.9 µL/min; IC50 [3]: > 30 µM; half-life at 1 µM [4]: 31.7 min; half-life at 1 µM [5]: 17.1 min; intrinsic clearance [6]: 40.6 µL/min
Cc1cc(Nc2c(NCc3ccccn3)c(=O)c2=O)ccc1N1CCOCC1	2.45 µg/mL (≈ 6.48 µM)	> 64 µg/mL	–
O=c1c(NCc2ccccn2)c(Nc2ccc(N3CCOCC3)cc2)c1=O	3.75 µg/mL (≈ 10.3 µM)	> 64 µg/mL	intrinsic clearance [2]: < 7.4 µL/min; IC50 [3]: > 30 µM; half-life at 1 µM [4]: > 93.2 min; half-life at 1 µM [5]: > 93.2 min; intrinsic clearance [6]: < 7.4 µL/min
Cc1ccc(CNc2c(Nc3ccc(N4CCSCC4)cc3)c(=O)c2=O)nc1	> 32 µg/mL	–	–
O=C1COCCN1c1ccc(Nc2c(NCc3ccccn3)c(=O)c2=O)cc1	7.75 µg/mL (≈ 20.5 µM)	–	–
O=c1c(NCc2ccccn2)c(Nc2ccc(N3CCCOCC3)cc2)c1=O	6.65 µg/mL (≈ 17.6 µM)	–	–
O=C1NC(=O)C(c2ccc(N3CCOCC3)cc2)=C1NCc1cccnc1	> 32 µg/mL	–	–
O=c1c(NCc2ccccn2)c(Nc2ccc3ncsc3c2)c1=O	1.91 µg/mL (≈ 5.68 µM)	> 64 µg/mL	–
O=C1OCC(NCc2ccccn2)=C1c1ccc(N2CCSCC2)cc1	> 32 µg/mL	–	–
COc1cc(Nc2c(NCc3ccccn3)c(=O)c2=O)ccc1N1CCSCC1	> 32 µg/mL	–	–
O=c1c(NCc2ccccn2)c(Nc2ccc(N3CCOCC3)nc2)c1=O	> 32 µg/mL	–	–

Compound	MIC=>90 [1]	IC50 (Vero)	also measured
O=C1NC(=O)C(c2ccc(N3CCOCC3)cc2)=C1NCc1ccccn1	> 32 µg/mL	–	–
O=C1OCC(c2ccc(N3CCOCC3)cc2)=C1NCc1cccnc1	> 32 µg/mL	–	–
O=C1CCc2cc(Nc3c(NCc4ccccn4)c(=O)c3=O)ccc21	3.46 µg/mL (≈ 10.4 µM)	> 64 µg/mL	–
CO[C@H]1/C=C/O[C@@]2(C)Oc3c(C)c(O)c4c(O)c(c(/C=N/N5CCN(C)CC5)c(O)c4c3C2=O)NC(=O)/C(C)=C\C=C\[C@H](C)[C@H](O)[C@@H](C)[C@@H](O)[C@@H](C)[C@H](OC(C)=O)[C@@H]1C	0.015 µg/mL (≈ 0.0182 µM)	–	–
O=C1CCCc2cc(Nc3c(NCc4ccccn4)c(=O)c3=O)ccc21	0.739 µg/mL (≈ 2.13 µM)	> 64 µg/mL	intrinsic clearance [2]: 16.6 µL/min; half-life at 1 µM [4]: 41.9 min; half-life at 1 µM [5]: 10.3 min; intrinsic clearance [6]: 67.2 µL/min
O=c1c(NCc2ccccn2)c(Nc2ccc3c(c2)OCCO3)c1=O	1.89 µg/mL (≈ 5.59 µM)	> 64 µg/mL	–
Cc1cccc(CNc2c(Nc3ccc(N4CCSCC4)cc3)c(=O)c2=O)n1	3.65 µg/mL (≈ 9.24 µM)	–	–
COc1cccc(Nc2c(NCc3ccccn3)c(=O)c2=O)c1	6.02 µg/mL (≈ 19.5 µM)	–	–
NNC(=O)c1ccncc1	0.019 µg/mL (≈ 0.139 µM)	–	–
O=c1c(NCc2ccccn2)c(Nc2ccc(N3CCCCC3)cc2)c1=O	3.76 µg/mL (≈ 10.4 µM)	–	–
O=c1c(NCc2ccccn2)c(Nc2ccc3c(c2)CCC3)c1=O	0.979 µg/mL (≈ 3.07 µM)	> 64 µg/mL	intrinsic clearance [2]: 67.1 µL/min; IC50 [3]: > 30 µM; half-life at 1 µM [4]: 10.3 min; half-life at 1 µM [5]: 11.1 min; intrinsic clearance [6]: 62.4 µL/min
O=c1c(NCc2ccccn2)c(Nc2ccc3[nH]ccc3c2)c1=O	> 32 µg/mL	–	–
O=c1c(NCc2ccccn2)c(Nc2ccc(Cl)cc2)c1=O	7.7 µg/mL (≈ 24.5 µM)	–	–
COc1ccc(Nc2c(NCc3ccccn3)c(=O)c2=O)cc1	3.42 µg/mL (≈ 11 µM)	–	–
O=c1c(NCc2ccccn2)c(Nc2ccc3c(c2)OCCCO3)c1=O	2.22 µg/mL (≈ 6.32 µM)	> 64 µg/mL	–
O=c1c(NCc2cccnc2)c(Nc2ccc(N3CCSCC3)cc2)c1=O	> 32 µg/mL	–	–
O=C1OCC(NCc2ccccn2)=C1c1ccc(N2CCOCC2)cc1	> 32 µg/mL	–	–
N#Cc1cc(Nc2c(NCc3ccccn3)c(=O)c2=O)ccc1N1CCSCC1	1.23 µg/mL (≈ 3.04 µM)	> 64 µg/mL	–
O=C1OCC(c2ccc(N3CCOCC3)cc2)=C1NCc1ccccn1	> 32 µg/mL	–	–
O=c1c(NCc2ccccn2)c(Nc2ccc(N3CCSCC3)c(C(F)(F)F)c2)c1=O	9.4 µg/mL (≈ 21 µM)	–	–
O=c1c(NCc2ccccn2)c(Nc2ccc3c(c2)OCO3)c1=O	0.452 µg/mL (≈ 1.4 µM)	> 64 µg/mL	bioavailability [7]: 13.1%; intrinsic clearance [2]: < 7.4 µL/min; AUC(0-inf) [8]: 1670 ng·h/mL; AUC(0-inf) [9]: 2200 ng·h/mL; IC50 [3]: > 30 µM; Tmax [10]: 49.8 min; half-life at 1 µM [4]: > 93.2 min; AUC(0-t) [11]: 1670 ng·h/mL; AUC(0-t) [12]: 2200 ng·h/mL; clearance [13]: 51.4 mL/min/kg; half-life [14]: 19.8 min; half-life at 1 µM [5]: 17 min; MRT inf [15]: 16.8 min; intrinsic clearance [6]: 40.8 µL/min; half-life [16]: 30.6 min; Cmax [17]: 1330 ng/mL; MRT inf [18]: 81.6 min
O=c1c(NCc2ccccn2)c(Nc2ccc3scnc3c2)c1=O	0.963 µg/mL (≈ 2.86 µM)	> 64 µg/mL	IC50 [3]: > 10 µM
